Assay results: ChEMBL document CHEMBL4219151, “Piperidinyl Ureas Chemically Control Defective in Cullin Neddylation 1 (DCN1)-Mediated Cullin Neddylation” (J Med Chem, 2018)
≈ marks a conversion by molar mass, not a printed value. Calls of active or inactive are those of the source. No cut-off for these calls is given here.

Assays:
[1] = Permeability of the compound at 10 uM by PAMPA; type: ADME; details: for Papp at 10 µM: PAMPA, read-out: permeability; for permeability: pampa, 10 µM
Method in brief: (§1)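 Measured in triplicate within at least one experiment; values reported as mean ± standard deviation.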

[2] = Solubility of the compound at pH 7.4 after 18 hrs by UV-spectroscopy; type: physicochemical; details: buffer; method in brief: as §1
DCN1-like protein 1 [3] = target: T1, DCN1-like protein 1 (Homo sapiens, UniProt Q96GG9)
Homo sapiens = species on record: Homo sapiens; experiment: Inhibition of human RBX1-catalyzed CUL2(CTD) neddylation assessed as reduction in transfer of N-terminal cys-tagged NEDD8 from UBE2M to CUL2-CTD at 12.5 uM measured up to 6 mins by pulse-chase assay
Method in brief: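 In vitro pulse-chase monitoring NEDD8 transfer from UBE2M to the CUL2 C-terminal domain, stimulated by DCN1 together with RBX1. The CUL2 domain stands in for cullins 1-5. The assay is a variation of a previously published pulse-chase format, also run against each of the five DCN family members.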

BJ = experiment: Growth inhibition of human BJ cells; type: cell-based
Method in brief: (§2)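 In vitro monolayer proliferation assay in BJ cells (normal fibroblasts lacking DCN1 amplification) and HCC95 cells (squamous cell carcinoma line carrying DCN1 amplification). EC50 is reported as mean ± standard deviation from at least one experiment run in triplicate. A ">" value means less than 50% growth inhibition at the highest concentration tested.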

DCN1-like protein 1 [4] = target: T1, DCN1-like protein 1; experiment: Inhibition of human DCN1-mediated cullin neddylation assessed as reduction in transfer of fluorescein-5-maleimide-tagged NEDD8 from N-terminally acetylated human UBE2M to CUL2-CTD measured for 10 sec by pulse-chase assay
HCC95 = experiment: Growth inhibition of human HCC95 cells; type: functional, cell-based; method in brief: as §2
DCN1-like protein 1 [5] = target: T1, DCN1-like protein 1; experiment: Binding affinity biotinylated human GST-tagged DCN1 by ITC method

T1 sequence (Q96GG9 whole entry): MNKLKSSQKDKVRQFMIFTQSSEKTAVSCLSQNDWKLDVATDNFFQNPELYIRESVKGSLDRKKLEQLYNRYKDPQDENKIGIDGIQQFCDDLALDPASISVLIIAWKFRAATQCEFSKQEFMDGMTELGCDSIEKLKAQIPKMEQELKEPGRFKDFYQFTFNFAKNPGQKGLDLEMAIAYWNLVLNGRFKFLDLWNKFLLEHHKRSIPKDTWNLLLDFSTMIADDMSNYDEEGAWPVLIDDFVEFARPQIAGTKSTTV

Compound	Papp at 10 µM [1] [×10⁻⁶ cm/s]	solubility at 18 h [2] [µM]	IC50 (DCN1-like protein 1 [3]) [µM]	other results
CCCN1CCC(N(Cc2ccncc2)C(=O)Nc2cccc(C(F)(F)F)c2)CC1	700	85 (≈ 35.7 µg/mL)	–	–
CSc1cccc(NC(=O)NC2CCN(Cc3ccccc3)CC2)c1	–	–	> 67	–
O=C(Nc1cccc(C(F)(F)F)c1)N(Cc1ccccc1)C1CCN(Cc2c[nH]cn2)CC1	50	110 (≈ 50.3 µg/mL)	5.9	–
O=C(Nc1cccc(C(F)(F)F)c1)NC1CCN(Cc2ccccc2F)CC1	–	44 (≈ 17.4 µg/mL)	13	permeability [1]: 1500 ×10⁻⁶ cm/s
Cc1ccccc1CN1CCC(NC(=O)Nc2cccc(C(F)(F)F)c2)CC1	–	44 (≈ 17.2 µg/mL)	4	permeability [1]: 1200 ×10⁻⁶ cm/s
CCCN1CCC(N(CC(C)C)C(=O)Nc2cccc(C(F)(F)F)c2)CC1	–	96 (≈ 37 µg/mL)	5.8	permeability [1]: 1900 ×10⁻⁶ cm/s
CCCN1CCC(N(Cc2cc(F)cc(C(F)(F)F)c2)C(=O)Nc2cccc(C(F)(F)F)c2)CC1	> 2200	37 (≈ 18.7 µg/mL)	1	inhibition (Homo sapiens): inactive; EC50 (BJ): > 23 µM; EC50 (DCN1-like protein 1 [4]): 0.18 µM; EC50 (HCC95): 21 µM
Cc1ccc(CN2CCC(NC(=O)Nc3cccc(C(F)(F)F)c3)CC2)cc1	> 2200	14 (≈ 5.48 µg/mL)	–	–
CCCN1CCC(N(CCOC)C(=O)Nc2cccc(C(F)(F)F)c2)CC1	–	64 (≈ 24.8 µg/mL)	21	permeability [1]: 1600 ×10⁻⁶ cm/s
CCCN1CCC(N(CCC)C(=O)Nc2cccc(C(F)(F)F)c2)CC1	–	61 (≈ 22.7 µg/mL)	10	permeability [1]: 1600 ×10⁻⁶ cm/s
CC(C)CCN1CCC(N(Cc2ccccc2)C(=O)Nc2cccc(C(F)(F)F)c2)CC1	> 2200	60 (≈ 26.9 µg/mL)	0.79	–
O=C(Nc1cccc(C(F)(F)F)c1)N(Cc1ccccc1)C1CCN(CC2CCCCC2)CC1	< 1	1.2 (≈ 0.568 µg/mL)	0.62	–
O=C(Nc1cccc(C(F)(F)F)c1)N(Cc1ccccc1)C1CCN(CC2CC2)CC1	> 2200	75 (≈ 32.4 µg/mL)	0.21	–
CCCN1CCC(N(Cc2ccco2)C(=O)Nc2cccc(C(F)(F)F)c2)CC1	> 2200	69 (≈ 28.3 µg/mL)	0.75	Kd (DCN1-like protein 1 [5]): 0.7 µM; EC50 (BJ): > 23 µM; EC50 (DCN1-like protein 1 [4]): 0.57 µM; EC50 (HCC95): > 23 µM
CCCCCN1CCC(N(Cc2ccccc2)C(=O)Nc2cccc(C(F)(F)F)c2)CC1	–	58 (≈ 26 µg/mL)	0.66	permeability [1]: 1400 ×10⁻⁶ cm/s
CC(C)(C)CN1CCC(N(Cc2ccccc2)C(=O)Nc2cccc(C(F)(F)F)c2)CC1	–	–	0.96	–
Cc1cccc(NC(=O)NC2CCN(Cc3ccccc3)CC2)c1	–	–	44	–
O=C(Nc1cccc(C(F)(F)F)c1)NC1CCN(Cc2ccccc2)CC1	670	32 (≈ 12.1 µg/mL)	–	EC50 (BJ): > 24 µM; EC50 (HCC95): > 32 µM
O=C(Nc1ccccc1)NC1CCN(Cc2ccccc2)CC1	–	68 (≈ 21 µg/mL)	> 67	permeability [1]: 1400 ×10⁻⁶ cm/s

Compound	Papp at 10 µM [1] [×10⁻⁶ cm/s]	solubility at 18 h [2] [µM]	IC50 (DCN1-like protein 1 [3]) [µM]	other results
CCCN1CCC(N(CCC(C)C)C(=O)Nc2cccc(C(F)(F)F)c2)CC1	–	61 (≈ 24.4 µg/mL)	2.7	permeability [1]: 1500 ×10⁻⁶ cm/s
O=C(Nc1cccc(C(F)(F)F)c1)NC1CCN(Cc2cccc(Cl)c2)CC1	–	0.7 (≈ 0.288 µg/mL)	–	permeability [1]: 1700 ×10⁻⁶ cm/s
CC(C)(C)N1CCC(N(Cc2ccc3c(c2)OCO3)C(=O)Nc2cccc(C(F)(F)F)c2)CC1	> 2200	75 (≈ 35.8 µg/mL)	0.31	inhibition (Homo sapiens): inactive; EC50 (BJ): > 40 µM; EC50 (DCN1-like protein 1 [4]): 0.37 µM; EC50 (HCC95): > 40 µM
CCCC(=O)N1CCC(N(Cc2ccccc2)C(=O)Nc2cccc(C(F)(F)F)c2)CC1	> 2200	< 0.1	–	–
CC(=O)O[C@H]1CN(Cc2ccccc2)CC[C@@H]1NC(=O)Nc1cccc(C(F)(F)F)c1	–	–	12	–
O=C(Nc1cccc(C(F)(F)F)c1)NC1CCN(C(=O)c2ccccc2)CC1	910	2.8 (≈ 1.1 µg/mL)	> 67	–
Cc1cccc(CN2CCC(NC(=O)Nc3cccc(C(F)(F)F)c3)CC2)c1	> 2200	35 (≈ 13.7 µg/mL)	6.6	–
CCOc1cc(CN2CCC(N(Cc3ccccc3)C(=O)Nc3cccc(C(F)(F)F)c3)CC2)cc(Cl)c1O	110	0.4 (≈ 0.225 µg/mL)	–	–
O=C(Nc1cccc(C(F)(F)F)c1)NC1CCN(Cc2ccccc2Cl)CC1	830	0.3 (≈ 0.124 µg/mL)	28	–
O=C(Nc1cccc(C(F)(F)F)c1)N(Cc1ccccc1)C1CCN(CC2CCCC2)CC1	990	48 (≈ 22.1 µg/mL)	0.37	–
O=C(Nc1cccc(C(F)(F)F)c1)N(Cc1ccccc1)C1CCN(Cc2cc[nH]n2)CC1	> 2200	54 (≈ 24.7 µg/mL)	2.4	–
CCCCN1CCC(N(Cc2ccc3c(c2)OCO3)C(=O)Nc2cccc(C(F)(F)F)c2)CC1	> 2200	71 (≈ 33.9 µg/mL)	0.36	EC50 (BJ): > 40 µM; EC50 (DCN1-like protein 1 [4]): 0.11 µM; EC50 (HCC95): 46 µM
O=C(Nc1cccc(CN2CCOCC2)c1)NC1CCN(Cc2ccccc2)CC1	220	75 (≈ 30.6 µg/mL)	> 67	–
O=C(Nc1cccc(C(F)(F)F)c1)N(Cc1ccccc1)C1CCNCC1	> 2200	71 (≈ 26.8 µg/mL)	21	–
O=C(Nc1cccc(C(F)(F)F)c1)N(Cc1ccccc1)C1CCN(CCC(F)(F)F)CC1	440	2.3 (≈ 1.09 µg/mL)	23	–
O=C(Nc1cccc(C(F)(F)F)c1)NC1CCN(Cc2ccc(Cl)cc2)CC1	–	0.8 (≈ 0.329 µg/mL)	25	permeability [1]: 1300 ×10⁻⁶ cm/s
O=C(Nc1cccc(C(F)(F)F)c1)N(Cc1ccccc1)C1CCN(Cc2ccc3c(c2)OCCO3)CC1	> 2200	1 (≈ 0.526 µg/mL)	0.36	–
CC(C)(C)CCN1CCC(N(Cc2ccccc2)C(=O)Nc2cccc(C(F)(F)F)c2)CC1	> 2200	5.8 (≈ 2.68 µg/mL)	0.17	–
Cn1nccc1-c1cccc(NC(=O)NC2CCN(Cc3ccccc3)CC2)c1	> 2200	78 (≈ 30.4 µg/mL)	> 67	–

Compound	Papp at 10 µM [1] [×10⁻⁶ cm/s]	solubility at 18 h [2] [µM]	IC50 (DCN1-like protein 1 [3]) [µM]	other results
O=C(Nc1cccc(C(F)(F)F)c1)N(Cc1ccccc1)C1CCN(Cc2cccnc2)CC1	> 2200	30 (≈ 14.1 µg/mL)	20	–
Cc1ccc(NC(=O)NC2CCN(Cc3ccccc3)CC2)cc1Cl	> 2200	2.4 (≈ 0.859 µg/mL)	> 67	–
CCCN1CCC(N(Cc2ccccc2)C(=O)Nc2cccc(C(F)(F)F)c2)CC1	–	39 (≈ 16.4 µg/mL)	0.82	Kd (DCN1-like protein 1 [5]): 0.86 µM; permeability [1]: 1800 ×10⁻⁶ cm/s; EC50 (BJ): > 23 µM; EC50 (DCN1-like protein 1 [4]): 0.4 µM; EC50 (HCC95): > 40 µM
O=C(Nc1cccc(C(F)(F)F)c1)N(Cc1ccccc1)C1CCN(Cc2ccccc2)CC1	300	11 (≈ 5.14 µg/mL)	–	–
O=C(Nc1cccc(C(F)(F)F)c1)NC1CCN(Cc2cccc(F)c2)CC1	> 2200	50 (≈ 19.8 µg/mL)	16	–
O=C(Nc1cccc(I)c1)NC1CCN(Cc2ccccc2)CC1	–	–	> 67	–
CCCCS(=O)(=O)N1CCC(N(Cc2ccccc2)C(=O)Nc2cccc(C(F)(F)F)c2)CC1	< 1	1 (≈ 0.498 µg/mL)	–	–
CCCN1CCC(N(CC2CCCCC2)C(=O)Nc2cccc(C(F)(F)F)c2)CC1	> 2200	90 (≈ 38.3 µg/mL)	2.4	–
CCCN1CCC(N(Cc2ccc3c(c2)OCO3)C(=O)Nc2cccc(C(F)(F)F)c2)CC1	> 2200	66 (≈ 30.6 µg/mL)	–	EC50 (BJ): > 23 µM; EC50 (HCC95): > 40 µM
O=C(Nc1cccc(C(F)(F)F)c1)N(Cc1ccccc1)C1CCN(Cc2ccc(F)cc2)CC1	> 2200	0.9 (≈ 0.437 µg/mL)	10	–
COc1cccc(NC(=O)NC2CCN(Cc3ccccc3)CC2)c1	–	–	> 67	–
O=C(Nc1cccc(C(F)(F)F)c1)N(Cc1ccccc1)C1CCN(Cc2nccs2)CC1	310	6.3 (≈ 2.99 µg/mL)	–	–
O=C(Nc1ccc2c(c1)OCO2)NC1CCN(Cc2ccccc2)CC1	–	–	> 67	–
CCCCN(C(=O)Nc1cccc(C(F)(F)F)c1)C1CCN(CCC)CC1	> 2200	70 (≈ 27 µg/mL)	1.4	–
O=C(Nc1cccc(-n2cccc2)c1)NC1CCN(Cc2ccccc2)CC1	930	1 (≈ 0.374 µg/mL)	> 67	–
CCCN1CCC(N(Cc2cccnc2)C(=O)Nc2cccc(C(F)(F)F)c2)CC1	–	< 0.1	–	permeability [1]: 1300 ×10⁻⁶ cm/s; EC50 (BJ): > 23 µM; EC50 (HCC95): > 23 µM
O=C(Nc1cccc(C(F)(F)F)c1)N(Cc1ccccc1)C1CCN(Cc2ccc3c(c2)OCO3)CC1	> 2200	< 0.1	12	–
O=C(Nc1cccc(C(F)(F)F)c1)NC1CCN(Cc2ccc(F)cc2)CC1	> 2200	19 (≈ 7.51 µg/mL)	14	–
CCCS(=O)(=O)N1CCC(N(Cc2ccccc2)C(=O)Nc2cccc(C(F)(F)F)c2)CC1	< 1	0.5 (≈ 0.242 µg/mL)	0.74	–
